Source: PubChem
Most compounds without a hit are left out; they make up all but 2.3% or so of the library.
TRPC4 inh = inhibitors of mouse TRPC4 channel. HEK293 TRPC4beta/mu-opioid, DAMGO-evoked Fluo4 calcium flux; stronger effect = lower value. B-score at 10 µM. 0.39% of 300,000 active;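 active = B-score over 3 SD under the library average, no early fluorescence shift, positive overall ratio signal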
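Signal: kinetic Fluo4 fluorescence imaging of calcium influx. Material: stable TRPC4beta/mu-opioid receptor HEK293 cells. Probe or stimulus: DAMGO in two steps, submaximal then maximal.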
TRPC6 act = mouse TRPC6 channel activation | Q61143 | HEK293-TRPC6 membrane potential dye fluorescence; stronger effect = higher value | B-score at 10 µM | 0.13% of 310,000 active | AID 2550;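 active = B-score of the integrated fluorescence ratio above library mean plus 3 SD, and starting fluorescence ratio within library mean plus 5 SD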;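 also: higher score means more depolarization so channel activation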
Target sequence (Q61143 whole entry, looked up): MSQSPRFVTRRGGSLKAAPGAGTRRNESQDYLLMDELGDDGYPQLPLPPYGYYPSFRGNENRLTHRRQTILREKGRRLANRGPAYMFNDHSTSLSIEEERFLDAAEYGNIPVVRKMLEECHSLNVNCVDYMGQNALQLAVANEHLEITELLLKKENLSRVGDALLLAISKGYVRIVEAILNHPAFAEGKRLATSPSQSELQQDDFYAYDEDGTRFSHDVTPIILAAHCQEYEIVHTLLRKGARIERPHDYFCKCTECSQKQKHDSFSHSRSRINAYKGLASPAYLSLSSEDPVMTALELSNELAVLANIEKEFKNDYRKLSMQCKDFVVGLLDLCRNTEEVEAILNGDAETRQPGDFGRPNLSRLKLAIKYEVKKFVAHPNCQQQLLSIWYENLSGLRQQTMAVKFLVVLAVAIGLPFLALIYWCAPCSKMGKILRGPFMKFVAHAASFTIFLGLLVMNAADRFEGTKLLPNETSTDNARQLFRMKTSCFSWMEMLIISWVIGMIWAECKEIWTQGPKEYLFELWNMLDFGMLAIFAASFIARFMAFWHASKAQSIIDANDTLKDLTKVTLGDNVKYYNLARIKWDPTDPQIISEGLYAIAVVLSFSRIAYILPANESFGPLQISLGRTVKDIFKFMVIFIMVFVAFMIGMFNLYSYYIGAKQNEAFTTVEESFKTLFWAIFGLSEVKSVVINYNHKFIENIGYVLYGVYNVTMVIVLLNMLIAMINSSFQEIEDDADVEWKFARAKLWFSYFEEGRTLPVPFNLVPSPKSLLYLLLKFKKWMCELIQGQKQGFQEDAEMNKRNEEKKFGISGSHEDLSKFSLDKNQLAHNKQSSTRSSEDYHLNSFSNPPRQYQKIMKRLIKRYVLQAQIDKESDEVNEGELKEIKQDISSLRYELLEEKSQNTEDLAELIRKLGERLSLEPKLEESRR
FID counter = fluorescent intercalator displacement, NS3 helicase counter-screen; DNA fluorescent intercalator displacement, fluorescence; inhibition, % at 7.9 µM; 0.17% of 290,000 active; in the data active = inhibition above about 37%;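 also: 0% = vehicle and 100% = reference compound; higher means more ethidium bromide displaced from hairpin DNA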
TRPC4 PAM = allosteric potentiators of mouse TRPC4 channel | Q9QUQ5 | HEK293 TRPC4beta/mu-opioid, DAMGO EC20, Fluo-4 Ca2+ flux; stronger effect = higher value | B-score at 10 µM | 0.42% of 310,000 active | AID 2227;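 active = B-score of calcium response area above 5 SD of library B-scores, with initial fluorescence ratio within 5 SD of library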;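 also: B-score of integrated fluorescence ratio over time as area under calcium response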
TRPC4 agonist = TRPC4 (mouse) channel activation. 0.49% of 310,000 active. AID 2237. HEK293 TRPC4beta/mu-opioid, Fluo4 calcium fluorescence; stronger effect = higher value. B-score at 10 µM. Q9QUQ5;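 active = B-score above 5 SD of library B-scores, and initial fluorescence ratio not above library mean plus 5 SD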;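 also: positive B-score marks a calcium rise read as TRPC4 activation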
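Incubation: 45 min room-temperature Fluo4 loading, 110 s read / System: HEK293 cells stably co-expressing mouse TRPC4beta and mu-opioid receptor / Signal: Fluo4 fluorescence, kinetic / Control set: buffer (low) and maximal DAMGO (high) / Measure: integrated baseline-normalised fluorescence ratio, converted to per-well B score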
TRPC6 inh = blocks the mouse TRPC6 cation channel; Q61143; HEK293-TRPC6, membrane potential dye, ACh-evoked depolarization; stronger effect = lower value; B-score at 10 µM; 1.1% of 310,000 active;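 active = B-score under library mean minus 3 SD, initial fluorescence not abnormally high, positive integrated signal ratio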;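 also: B-score derived from integrated fluorescence ratio over the kinetic read; more negative B-score means stronger inhibition of depolarization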
TRPC4 spec 2 = second check of whether TRPC6 inhibitors also affect mouse TRPC4 | shares compounds with TRPC6 inh | HEK293 TRPC4/MOR, membrane potential dye fluorescence; channel activated by saturating DAMGO dose | inhibition, % at 10 µM | 42% of 920 active | AID 2776;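 active = compounds whose fluorescence signal differed from control wells by over 3 SD, either direction, in both duplicate plates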
TRPC4 spec = tests whether TRPC6 inhibitors also affect mouse TRPC4 | shares compounds with TRPC6 inh | HEK293 TRPC4/mu-opioid, membrane potential fluorescence | activity change, negative = inhibition, % at 10 µM | 61% of 920 active;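 active = rise or fall in signal beyond 3 SD of buffer-only wells in both replicate plates, either sign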;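 also: integrated kinetic ratio of fluorescence range over baseline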
HEK293 MPD ctr 2-1 = parental HEK293 nonspecific activity of TRPC6 inhibitors, second screen; shares compounds with TRPC6 inh; parental HEK293 membrane potential dye fluorescence; maximal acetylcholine challenge after compound addition; signal change vs control, % at 10 µM; 31% of 920 active; AID 2779;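 active = membrane potential signal moving either way by over 3 SD of the maximum-effect control, in both duplicate plates, meaning non-specific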
HEK293 MPD ctr-1 = parental HEK293 nonspecific activity of TRPC6 inhibitors. parental HEK293 membrane potential dye fluorescence. 60% of 920 active. membrane potential signal change, % at 10 µM. AID 2780. shares compounds with TRPC6 inh;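 active = membrane potential signal shifting up or down by more than 3 SD of buffer-only wells, on both duplicate plates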
HEK293 MPD ctr-2 = checks TRPC6 modulator effects in parental HEK293 cells; shares compounds with TRPC6 inh; membrane potential dye fluorescence; membrane potential signal change, % at 10 µM; 51% of 2,400 active; AID 488924;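 active = membrane potential signal moves up or down beyond 5 SD from buffer-only wells, on both duplicate plates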
HEK293 MPD ctr 2-2 = second check of TRPC6 modulator effects in parental HEK293 cells; AID 488926; inhibition, % at 10 µM; shares compounds with TRPC6 inh; membrane potential dye fluorescence; after compound, maximal acetylcholine stimulation; 14% of 2,400 active;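 active = membrane potential signal drops by more than 5 SD from the mean control signal, in both duplicate plates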;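 also: plate controls were acetylcholine ECmax control wells for no effect and buffer only wells for full effect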
TRPC4 ctr mod = tests whether TRPC6 modulators also affect mouse TRPC4; shares compounds with TRPC6 inh; HEK293 TRPC4/mu-opioid, membrane potential fluorescence; percent change from control (negative = decrease, positive = increase), % at 10 µM; 69% of 2,400 active; AID 488927;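 active = membrane potential signal moved up or down beyond 5 SD of buffer control wells, in both duplicate plates, actives on both sides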;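 also: plate controls were assay buffer wells for no effect and DAMGO maximal-effect wells for full effect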
TRPC4 ctr inh 2 = second check of whether TRPC6 modulators also affect mouse TRPC4; AID 488928; HEK293 TRPC4/mu-opioid, membrane potential dye fluorescence; stimulated with maximal-effect DAMGO; 55% of 2,400 active; shares compounds with TRPC6 inh; inhibition, % at 10 µM;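 active = drop in membrane potential signal beyond 5 SD of the control wells in both duplicate plates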;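 also: TRPC4 counter screen for TRPC6 hits run under conditions tuned for TRPC6 not TRPC4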
TRPC6 inh conf = confirmation of mouse TRPC6 inhibitors; inhibition, % at 10 µM; HEK293-TRPC6, membrane potential dye, ACh-evoked depolarization; shares compounds with TRPC6 inh; 43% of 3,300 active;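 active = fluorescence ratio falls more than 5 SD below the full-stimulation control mean, in both duplicate runs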;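 also: integrated fluorescence ratio of peak minus minimum over baseline after agonist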
TRPC6 act confirm = mouse TRPC6 activator confirmation | shares compounds with TRPC6 inh | HEK293-TRPC6 membrane potential dye fluorescence, FDSS | activation, % at 10 µM | 11% of 2,800 active;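 active = ratio signal rise beyond 5 SD above unstimulated control wells' mean, seen in both duplicate runs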;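 also: plate controls were buffer EC0 wells for no effect and acetylcholine ECmax response for full effect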
Active calls of the source: *; i = inactive; / = no result given; + = active, no number.

SMILES | TRPC4 inh | TRPC6 act | FID counter | TRPC4 PAM | TRPC4 agonist | TRPC6 inh | others
COc1ccc2ccccc2c1CNCCc1ccccc1 | i | i | 11.9 | i | i | -7.84* | TRPC4 spec 2=i;TRPC4 spec=16.1%*;HEK293 MPD ctr 2-1=i;HEK293 MPD ctr-1=5.0%*;TRPC6 inh conf=66.4%*
COc1cc2c(cc1OC)-c1c(OC)c(OC)cc3c1C(C2)N(C)CC3 (stereo not drawn) | i | i | 23.9 | i | i | -5.43* | HEK293 MPD ctr-2=-234.5%*;HEK293 MPD ctr 2-2=i;TRPC4 ctr mod=-44.5%*;TRPC4 ctr inh 2=51.0%*;TRPC6 inh conf=53.0%*;TRPC6 act confirm=i
CN1CCc2nc(SCc3ccccc3Br)c(C#N)cc2C1 | / | i | 7.9 | i | i | i
COc1ccc(C)cc1NC1=NC(C)(C)CS1 | -6* | i | -4.8 | i | i | i
FC(F)(F)c1ccc(CNCCc2ccc3c(c2)OCO3)cc1 | i | i | 6.5 | i | i | i
COc1ccc(SCC2CN(C)CCC2c2ccc(F)cc2)cc1 (stereo not drawn) | i | i | / | i | i | i
COc1ccc2c(c1O)[C@]13CCN(C)[C@H](C2)[C@@H]1CCC(=O)C3 | i | i | 1.3 | i | 114* | i
CSc1nnc(OC(=O)N(C)C)n1-c1ccc(Cl)cc1 | i | i | -2.6 | i | i | i
COc1cccc(O)c1CN1CCCC(C(=O)c2ccccc2SC)C1 (stereo not drawn) | i | i | 4.0 | i | i | -5.61* | HEK293 MPD ctr-2=192.5%*;HEK293 MPD ctr 2-2=i;TRPC4 ctr mod=26.0%*;TRPC4 ctr inh 2=54.5%*;TRPC6 inh conf=i
COc1ccccc1CC(=O)N1CCN(CCc2ccccc2)CC1 | i | i | -10.6 | i | 119* | i
O=C(Cc1ccccc1)N1CCN(CCCc2ccccc2)CC1 | i | i | -9.7 | i | i | i
COc1ccc(-c2cc(=Nc3ccccc3)c3cc(C)ccc3o2)cc1 | i | i | 0.9 | i | i | -7.65* | TRPC4 spec 2=i;TRPC4 spec=-17.6%*;HEK293 MPD ctr 2-1=i;HEK293 MPD ctr-1=-198.5%*;TRPC6 inh conf=i;TRPC6 act confirm=i
N#CC1=C(N)Oc2cc(O)ccc2C1c1ccc2c(c1)OCO2 (stereo not drawn) | i | i | -2.4 | i | i | i
CN(C)C=C1C(=O)N(C2CCCCC2)C(=O)N(C2CCCCC2)C1=O | i | i | 0.7 | i | 95* | i
Cc1c(/C=N/O)c2ccccc2n1C | i | i | 2.9 | i | i | i
O=C1NC(=S)N(c2ccccc2)C(=O)C1C(c1ccncc1)C1C(=O)NC(=S)N(c2ccccc2)C1=O (stereo not drawn) | i | i | -15.0 | i | i | i
Cc1cc(=O)oc2cc3c(cc12)CCCN3 | i | i | -3.1 | i | i | i
O=[N+]([O-])c1ccccc1-c1cc(-c2ccccc2)cc(-c2ccccc2)[n+]1Cc1ccccc1Cl | i | i | / | i | i | -5.67* | HEK293 MPD ctr-2=i;HEK293 MPD ctr 2-2=i;TRPC4 ctr mod=-8.5%*;TRPC4 ctr inh 2=i;TRPC6 inh conf=i;TRPC6 act confirm=i
CCOc1cc2c(cc1OCC)-n1cccc1C(c1cccc(F)c1)NC2 (stereo not drawn) | i | i | 8.5 | i | i | i
c1ccc2nc(OCCN3CC3)ccc2c1 | i | i | -5.7 | 18* | i | i
COc1cc2c(cc1OC)-c1c3c(cc4c1[C@@H](C2)N(C)CC4)OCO3 | i | i | 67.2* | i | i | -8.03* | HEK293 MPD ctr-2=-194.5%*;HEK293 MPD ctr 2-2=76.0%*;TRPC4 ctr mod=-35.0%*;TRPC4 ctr inh 2=52.5%*;TRPC6 inh conf=56.0%*;TRPC6 act confirm=i
COc1ccc(-n2c(-c3ccccc3[N+](=O)[O-])nc3ccccc3c2=O)cc1 | i | i | -26.9 | i | i | i
O=P(Nc1ccccc1)(Nc1ccccc1)Oc1ccc(Cl)cc1 | i | i | -21.1 | 10* | i | i
CCOc1ccc(-n2c(O)c(N=Nc3c(C)n(C)n(-c4ccccc4)c3=O)c(=O)[nH]c2=O)cc1 | i | i | -26.8 | i | i | i
COc1ccccc1CN1CCN(C(=O)COc2ccccc2)CC1 | i | i | -2.0 | i | i | i
SMILES | TRPC4 inh | TRPC6 act | FID counter | TRPC4 PAM | TRPC4 agonist | TRPC6 inh | others
CCOc1ccc(C(C)=O)cc1Cn1ccsc1=N | -5* | i | -5.6 | i | i | i
Brc1ccc2c(c1)C(OC1CN3CCC1CC3)c1ccccc1CS2 (stereo not drawn) | i | i | 21.3 | 29* | i | i
Cc1cc(OC(=O)N(C)C)n(-c2ccccc2)n1 | i | i | -2.8 | i | i | i
CN(C)C1(CNC(=O)Nc2ccc(Cl)c(Cl)c2)CCCCC1 | i | i | 16.5 | i | 91* | i
C=CCSc1nc2c(c(-c3ccsc3)c1C#N)CN(C)CC2 | i | i | 4.6 | i | i | -9.97* | TRPC4 spec 2=i;TRPC4 spec=-18.0%*;HEK293 MPD ctr 2-1=i;HEK293 MPD ctr-1=-239.0%*;TRPC6 inh conf=i;TRPC6 act confirm=i
CCn1c(=N)n(Cc2ccccc2F)c2ccccc21 | i | i | -8.3 | i | i | i
COc1ccc(CCNCc2ccc(SC)cc2)cc1 | i | i | 8.9 | i | 101* | i
COc1cc(C)c(CNCCc2c[nH]c3ccccc23)cc1C | i | i | 15.2 | i | 144* | i
